Columns and labels:
[1] = target: T1, Acyl-protein thioesterase 1 (Homo sapiens, UniProt O75608); assay: Inhibition of human APT1
Procedure, shortened: (§1)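 Potency and selectivity were measured by gel-based competitive ABPP. The enzyme source was preincubated with inhibitor, then labeled with a fluorophosphonate activity-based probe. Residual active-site labeling was visualized in-gel.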

[2] = target: T2, sn-1-specific diacylglycerol lipase ABHD11 (Homo sapiens, UniProt Q8NFV4); assay: Inhibition of ABHD11 (unknown origin); procedure, shortened: as §1
T2 sequence (Q8NFV4 whole entry): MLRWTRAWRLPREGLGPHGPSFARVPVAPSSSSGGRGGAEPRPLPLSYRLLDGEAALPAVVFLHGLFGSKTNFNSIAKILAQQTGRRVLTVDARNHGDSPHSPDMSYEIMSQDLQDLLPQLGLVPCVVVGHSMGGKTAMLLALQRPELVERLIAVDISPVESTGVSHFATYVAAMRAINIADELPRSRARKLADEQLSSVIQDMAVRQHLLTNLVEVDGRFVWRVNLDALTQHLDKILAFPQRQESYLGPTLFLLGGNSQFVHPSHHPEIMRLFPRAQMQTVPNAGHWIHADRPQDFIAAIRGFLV

[3] = target: T3, Acyl-protein thioesterase 2 (Homo sapiens, UniProt O95372); assay: Inhibition of human APT2; procedure, shortened: as §1
T3 sequence (O95372 whole entry): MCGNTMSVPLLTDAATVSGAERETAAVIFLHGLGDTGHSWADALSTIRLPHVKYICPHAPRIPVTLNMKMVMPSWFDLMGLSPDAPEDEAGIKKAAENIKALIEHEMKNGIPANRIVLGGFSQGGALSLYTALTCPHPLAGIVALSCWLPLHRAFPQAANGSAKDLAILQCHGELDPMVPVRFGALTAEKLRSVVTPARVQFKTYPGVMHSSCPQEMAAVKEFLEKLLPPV

[4] = target: T3, Acyl-protein thioesterase 2; assay: Inhibition of APT2 (unknown origin) by enzyme kinetic assay
[5] = Inhibition of Toxoplasma gondii ASH1
Procedure, shortened: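 The Toxoplasma gondii APT homologue TgASH1 was assayed by competitive ABPP. The inhibitor was preincubated, followed by activity-based probe labeling. Loss of probe labeling of TgASH1 was scored across inhibitor concentrations.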

[6] = target: T3, Acyl-protein thioesterase 2; assay: Inhibition of APT2 (unknown origin)
[7] = target: T1, Acyl-protein thioesterase 1; assay: Inhibition of APT1 (unknown origin) by FluPol-ABPP assay
Procedure, shortened: (§2)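 Fluorescence polarization competitive ABPP (FluoPol-ABPP) in high-throughput format. Recombinant human APT enzyme was preincubated with candidate inhibitor at 10 µM. FP-TAMRA was then added for a short, time-dependent reaction under non-equilibrium conditions. Read-out was the polarization signal of probe labeling of the active site.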

[8] = target: T3, Acyl-protein thioesterase 2; assay: Inhibition of APT2 (unknown origin) by FluPol-ABPP assay; procedure, shortened: as §2
[9] = target: T1, Acyl-protein thioesterase 1; assay: Inhibition of APT1 (unknown origin)

T1 sequence (O75608 whole entry): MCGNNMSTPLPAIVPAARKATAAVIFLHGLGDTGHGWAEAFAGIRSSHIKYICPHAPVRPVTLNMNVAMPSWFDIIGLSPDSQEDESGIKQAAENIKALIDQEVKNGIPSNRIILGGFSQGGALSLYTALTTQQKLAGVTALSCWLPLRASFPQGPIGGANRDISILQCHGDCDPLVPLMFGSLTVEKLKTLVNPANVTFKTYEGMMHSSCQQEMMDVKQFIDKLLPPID

Row | Compound | IC50 [1] [nM] | IC50 [2] [nM] | IC50 [3] [nM] | also measured
1 | CCC1CCCCN1C(=O)n1ncc(C(O)(c2ccccc2)c2ccccc2)n1 (stereo not drawn) | > 10000 | < 30 | > 10000 | –
2 | CN(C)CCOB(c1ccccc1)c1ccc(COCc2ccc(B(OCCN(C)C)c3ccccc3)cc2)cc1 | – | – | – | Ki [4]: 730 nM
3 | CC(C)(C)C1CCN(C(=O)n2ncc(C(O)(c3ccccc3)c3ccccc3)n2)CC1 | 17 | < 30 | 30 | –
4 | CCCOc1oc(=O)c2cc(N)ccc2c1Cl | – | – | – | IC50 [5]: 1320 nM
5 | CCCCCCCCCC[C@@H]1C(=O)O[C@H]1CCCCS(=O)(=O)CCCN(C)C | – | – | – | IC50 [6]: 19.6 nM
6 | COc1ccc(N2CCN(C(=O)c3cc4c(s3)-c3ccccc3S(=O)(=O)C4)CC2)cc1 | – | – | – | Ki [7]: > 10000 nM; Ki [8]: 230 nM
7 | CCCCCCCCCC[C@@H]1C(=O)O[C@H]1CCc1ccc(OC)c(OC)c1 [PALMOSTATIN B] | – | – | – | IC50 [9]: 5.4 nM; IC50 [6]: 37.7 nM; Ki [6]: 34 nM
8 | O=C(CN1CCN(C(=O)c2ccco2)CC1)Nc1cc(C(F)(F)F)ccc1Cl | – | – | – | Ki [8]: > 10000 nM
9 | O=C(N1CCCCC1)n1ncc(C(O)(c2ccccc2)c2ccccc2)n1 | < 30 | < 30 | 200 | –

From ChEMBL document CHEMBL3132844, “Acyl protein thioesterase inhibitors as probes of dynamic S-palmitoylation” (Medchemcomm, 2014)
